Active and inactive are the calls of the source. The rule behind the calls is not given here.
Columns and labels:
Plasmodium falciparum [1] = test: Antiplasmodial activity against D-sorbitol synchronized ring stage of chloroquine-resistant Plasmodium falciparum W2 assessed as parasite growth inhibition measured after 48 hrs by YOYO-1 dye based FACSort flow cytometry analysis; assay type: functional, organism-based; details: W2, 48 h
[2] = Selectivity index, ratio of IC50 for African green monkey Vero cells to IC50 for D-sorbitol synchronized ring stage of chloroquine-resistant Plasmodium falciparum W2; assay type: toxicity; details: read-out: Ratio IC50
Vero = test: Cytotoxicity against African green monkey Vero cells measured after 24 hrs by resazurin dye based fluorescence assay; assay type: cell-based; details: Chlorocebus sabaeus
Heme [3] = test: Binding affinity to monomeric heme assessed as heme-compound complex formation by measuring shifting and broadening of the peaks by 1H-NMR analysis
Heme [4] = test: Binding affinity to monomeric heme assessed as decrease in band intensity in HEPES buffer in aqueous DMSO solution at pH 7.4 by UV-vis spectrophotometric titration analysis
Procedure, shortened: (§1)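 Monomeric hemin (12 μM) in 40% DMSO with 0.02 M HEPES, pH 7.4, was titrated with compound at 0–18 μM. The drop in the 401 nm monomeric-heme band was followed by UV-vis. Log K was obtained by nonlinear least-squares fitting of the titration curves. A DMSO solvent control was included.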

Heme [5] = test: Binding affinity to monomeric heme assessed as decrease in band intensity in MES buffer in aqueous DMSO solution at pH 5.6 by UV-vis spectrophotometric titration analysis
Procedure, shortened: (§2)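 Monomeric hemin (12 μM) in aqueous DMSO with 0.02 M MES, pH 5.6, was titrated with compound at 0–16 μM. Loss of the 401 nm monomeric-heme absorbance was monitored by UV-vis. Binding constant (log K) came from nonlinear least-squares fitting of the titration curves, with a DMSO solvent control.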

Heme [6] = test: Binding affinity to monomeric heme assessed as heme-compound complex formation at 1:1 ratio in aqueous DMSO solution at 5 micromol by mass spectrometry analysis
Heme [7] = test: Binding affinity to monomeric heme assessed as binding constant in MES buffer in aqueous DMSO solution at pH 5.6 by UV-vis spectrophotometric titration analysis; procedure, shortened: as §2
Heme [8] = test: Binding affinity to monomeric heme assessed as binding constant in HEPES buffer in aqueous DMSO solution at pH 7.4 by UV-vis spectrophotometric titration analysis; procedure, shortened: as §1
Plasmodium falciparum [9] = test: Potency index, ratio of chloroquine IC50 to compound IC50 for antiplasmodial activity against D-sorbitol synchronized ring stage of chloroquine-resistant Plasmodium falciparum W2 assessed as parasite growth inhibition measured after 48 hrs by YOYO-1 dye based FACSort flow cytometry analysis; assay type: functional
Plasmodium falciparum [10] = test: Antiplasmodial activity against sorbitol synchronized CQ-resistant Plasmodium falciparum W2 assessed as parasite growth inhibition after 48 hrs by SYBR Green I-based fluorescence assay; details: W2, 48 h

| SMILES | IC50 (Plasmodium falciparum [1]) [µM] | selectivity ratio [2] | IC50 (Vero) [µM] | further results |
| --- | --- | --- | --- | --- |
| O=C1c2cccc3c(N4CCN(CCO)CC4)ccc(c23)C(=O)N1CCNc1ccnc2cc(Cl)ccc12 | 0.0411 | 1100 | 45.2 |  |
| O=C1c2cccc3c(N4CCCCC4)ccc(c23)C(=O)N1CCNc1ccnc2cc(Cl)ccc12 | 0.149 | 851 | 126 |  |
| O=C1c2cccc3c(N4CCCCC4)ccc(c23)C(=O)N1CCCCCCNc1ccnc2cc(Cl)ccc12 | 0.13 | 1420 | 185 |  |
| O=C1c2cccc3cccc(c23)C(=O)N1CCCCCCNc1ccnc2cc(Cl)ccc12 | 0.39 | 560 | 218 |  |
| O=C1c2cccc3c(Br)ccc(c23)C(=O)N1CCCCNc1ccnc2cc(Cl)ccc12 | 0.0533 | 262 | 13.9 |  |
| O=C1c2cccc3c(N4CCCCC4)ccc(c23)C(=O)N1CCCCCCCCNc1ccnc2cc(Cl)ccc12 | 0.438 | 401 | 176 |  |
| O=C1c2cccc3c(N4CCOCC4)ccc(c23)C(=O)N1CCNc1ccnc2cc(Cl)ccc12 | 0.121 | 221 | 26.8 |  |
| O=C1c2cccc3c(Br)ccc(c23)C(=O)N1CCCCCCNc1ccnc2cc(Cl)ccc12 | 0.162 | 1150 | 186 |  |
| O=C1c2cccc3c(N4CCCCC4)ccc(c23)C(=O)N1CCCNc1ccnc2cc(Cl)ccc12 | 0.0512 | 3910 | 200 |  |
| O=C1c2cccc3cccc(c23)C(=O)N1CCCCCCCCNc1ccnc2cc(Cl)ccc12 | 0.357 | 576 | 206 |  |
| O=C1c2cccc3cccc(c23)C(=O)N1CCCCNc1ccnc2cc(Cl)ccc12 | 0.0407 | 186 | 7.58 |  |
| O=C1c2cccc3c(N4CCCCC4)ccc(c23)C(=O)N1CCCCNc1ccnc2cc(Cl)ccc12 | 0.0961 | 352 | 33.8 |  |
| O=C1OC(=O)c2cccc3cccc1c23 [1,8-NAPHTHALIC ANHYDRIDE] | > 10 |  | 505 |  |
| O=C1c2cccc3c(N4CCOCC4)ccc(c23)C(=O)N1CCCCCCNc1ccnc2cc(Cl)ccc12 | 0.0842 |  | 184 |  |
| O=C1c2cccc3c(Br)ccc(c23)C(=O)N1CCNc1ccnc2cc(Cl)ccc12 | 0.053 | 147 | 7.79 |  |
| O=C1c2cccc3c(N4CCN(CCO)CC4)ccc(c23)C(=O)N1CCCNc1ccnc2cc(Cl)ccc12 | 0.0154 | 4190 | 64.8 | Activity (Heme [3]): Active; Activity (Heme [4]): Active; Activity (Heme [5]): Active; Activity (Heme [6]): Active; log K (Heme [7]): 6.06; log K (Heme [8]): 6.33; Ratio IC50 (Plasmodium falciparum [9]): 15 |
| O=C1c2cccc3c(N4CCOCC4)ccc(c23)C(=O)N1CCCCNc1ccnc2cc(Cl)ccc12 | 0.237 | 52.6 | 12.5 |  |
| CC(C)[C@@H](C(=O)N[C@H](Cc1ccccc1)[C@@H](O)CN1CCN(Cc2ccc(Br)cc2)CC1)N1C(=O)c2ccccc2C1=O |  |  |  | IC50 (Plasmodium falciparum [10]): 3.01 µM |
| O=C1c2cccc3c(N4CCOCC4)ccc(c23)C(=O)N1CCCCCCCCNc1ccnc2cc(Cl)ccc12 | 3.97 | 44.1 | 175 |  |
| O=C1c2cccc3c(N4CCN(CCO)CC4)ccc(c23)C(=O)N1CCCCCCCCNc1ccnc2cc(Cl)ccc12 | 0.215 | 797 | 171 |  |
| O=C1c2cccc3c(N4CCN(CCO)CC4)ccc(c23)C(=O)N1CCCCNc1ccnc2cc(Cl)ccc12 | 0.0201 | 1580 | 31.9 |  |
| O=C1c2cccc3c(Br)ccc(c23)C(=O)N1CCCNc1ccnc2cc(Cl)ccc12 | 0.0597 | 179 | 10.7 |  |
| O=C1c2cccc3c(Br)ccc(c23)C(=O)N1CCCCCCCCNc1ccnc2cc(Cl)ccc12 | 0.562 | 315 | 177 |  |
| O=C1c2cccc3cccc(c23)C(=O)N1CCCNc1ccnc2cc(Cl)ccc12 | 0.147 | 21.4 | 3.14 |  |
| O=C1OC(=O)c2ccc(Br)c3cccc1c23 | > 10 |  | 361 |  |
| O=C1c2cccc3c(N4CCOCC4)ccc(c23)C(=O)N1CCCNc1ccnc2cc(Cl)ccc12 | 0.0669 | 1030 | 69 |  |
| O=C1c2cccc3c(N4CCN(CCO)CC4)ccc(c23)C(=O)N1CCCCCCNc1ccnc2cc(Cl)ccc12 | 0.12 | 109 | 13.1 |  |
| O=C1c2cccc3cccc(c23)C(=O)N1CCNc1ccnc2cc(Cl)ccc12 | 0.056 | 4440 | 249 |  |

Reference: ChEMBL document CHEMBL4334549, “Functionalized Naphthalimide-4-aminoquinoline Conjugates as Promising Antiplasmodials, with Mechanistic Insights” (ACS Med Chem Lett, 2020)
